NR3A LBD binder = NR3A (human) ligand-binding domain modulation | NR3A LBD differential scanning fluorimetry, Tm shift; 0% = protein alone, 100% = glycine-bound protein | Tm shift relative to glycine control, % at 25 µM | hit rate 2.5% among 340,000;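 active means melting temperature shift of at least 10% of the positive control shift, at one fixed dose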
Hep lipid drop = hepatic lipid droplet formation modulation; AML12 mouse hepatocytes, oleate lipid droplets, BODIPY imaging; inhibition, % at 6.5 µM; hit rate 0.4% among 240,000; AID 1656;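 active means lipid droplet intensity inhibited by at least 50%, with more than 500 cells counted; inconclusive means wells with under 300 cells, treated as cytotoxic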
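Technique: fluorescence imaging, 20x objective, two fields per well / Assay system: AML12 hepatocytes (mouse) / Measure: % inhibition of lipid droplet signal / Doses: 6.5 µM single-point dosing / Incubation: overnight exposure / Reagent: 100 µM oleic acid challenge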
GASC-1 inh = inhibitors of human GASC-1 (JMJD2C) demethylase; inhibition, % at 2.35 µM; AID 2099; GST-JMJD2C(1-420) H3K9me3 demethylation, DELFIA europium; Q9H3R0; hit rate 0.069% among 330,000;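 active means more than half of a compound's replicate wells show inhibition beyond 50%, single wells judged on their own value; inconclusive means some, but no more than half, of replicates pass 50% inhibition; inactive means no replicate passes 50% inhibition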;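 further: signal counts dimethyl H3K9 product captured on neutravidin plate; 0% = median of DMSO wells and 100% = 0.3 times that DMSO median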
GC-A act = GC-A (human) enzyme activation; P16066; HEK293 GC-A cells, cGMP TR-FRET, EC30 ANP; 0% at EC30 ANP, 100% saturating ANP; activation, % at 10 µM; hit rate 0.14% among 370,000; in the data active means activation above about 40%
Target sequence (P16066 whole entry, looked up): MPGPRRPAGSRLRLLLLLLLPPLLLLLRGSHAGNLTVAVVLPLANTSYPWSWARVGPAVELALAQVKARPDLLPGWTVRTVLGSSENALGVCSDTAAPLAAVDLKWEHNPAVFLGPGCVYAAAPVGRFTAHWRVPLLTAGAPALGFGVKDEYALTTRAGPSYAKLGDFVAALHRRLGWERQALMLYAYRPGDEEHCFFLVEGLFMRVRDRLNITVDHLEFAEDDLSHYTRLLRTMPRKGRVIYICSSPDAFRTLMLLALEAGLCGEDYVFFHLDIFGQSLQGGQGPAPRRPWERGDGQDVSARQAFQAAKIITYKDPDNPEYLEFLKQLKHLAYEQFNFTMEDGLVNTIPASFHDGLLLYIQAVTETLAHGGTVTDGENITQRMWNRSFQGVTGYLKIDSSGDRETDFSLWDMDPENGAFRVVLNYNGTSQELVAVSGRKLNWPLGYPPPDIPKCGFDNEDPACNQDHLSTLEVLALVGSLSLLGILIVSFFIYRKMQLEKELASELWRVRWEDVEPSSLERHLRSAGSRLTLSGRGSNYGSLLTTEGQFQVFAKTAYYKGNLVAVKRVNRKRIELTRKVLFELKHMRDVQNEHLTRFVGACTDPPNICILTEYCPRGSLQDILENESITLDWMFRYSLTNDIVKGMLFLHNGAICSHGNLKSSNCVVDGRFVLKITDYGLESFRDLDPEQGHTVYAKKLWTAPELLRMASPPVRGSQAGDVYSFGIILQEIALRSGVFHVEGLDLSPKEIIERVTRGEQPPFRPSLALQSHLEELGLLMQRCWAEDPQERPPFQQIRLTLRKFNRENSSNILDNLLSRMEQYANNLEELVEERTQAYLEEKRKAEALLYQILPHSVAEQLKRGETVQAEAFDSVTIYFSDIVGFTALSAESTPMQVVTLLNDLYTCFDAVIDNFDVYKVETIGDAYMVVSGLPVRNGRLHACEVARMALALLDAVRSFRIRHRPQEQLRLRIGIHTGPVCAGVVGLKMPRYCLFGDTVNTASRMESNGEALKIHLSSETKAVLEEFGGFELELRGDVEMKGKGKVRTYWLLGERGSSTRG
aDG glyco up = increases alpha dystroglycan glycosylation. Pro5-aDG cells, alpha-DG glycosylation AlphaScreen (IIH6); 0% Pro5, 100% B10-LARGE cell signal. activation, % at 10 µM. hit rate 0.22% among 360,000;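 active means activation of at least 8% versus controls, or a plate z-score of at least 8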;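 further: Pro5 are CHO cells carrying HIG-tagged alpha-DG that lacks glycosylation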
NPR2 activator = GC-B (human) receptor activation | P20594 | HEK293-GC-B cells, CNP EC30, cGMP TR-FRET; 0% at EC30 CNP, 100% saturating CNP | activation, % at 10 µM | hit rate 0.11% among 370,000;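 active means activation at 10 µM reaching about 35% in either raw or pattern-adjusted values, limit read from the data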
Active calls of the source: *; ? = inconclusive; / = no result shown. Compounds with a hit are over-represented: about 3% of the library has one in this group of screens.

SMILES | NR3A LBD binder | Hep lipid drop | GASC-1 inh | GC-A act | aDG glyco up | NPR2 activator
CCc1ccccc1NC(=O)CN1CCN(C(=O)CN2C(=O)NC3(CCCCC3C)C2=O)CC1 (stereo unspecified) | 20.8* | / | / | -1.2 | 0.0 | 4.0
Cc1[nH]c2ccccc2c1C(=O)CSC(=S)N(C)C | 16.4* | 11.3 | -6.3 | 1.6 | -0.2 | 9.5
NC(=O)c1sc2cc(C(F)(F)F)cnc2c1-c1cccs1 | 21.3* | 2.7 | -1.1 | 2.3 | -0.4 | -1.2
Cc1cccc2c(=O)n3c(cc12)-c1[nH]c2ccccc2c1CC3 | 3.0 | / | / | 37.8 | 0.0 | 35.2*
CC(NS(=O)(=O)c1cccc(Cl)c1)C(=O)Nc1ccc(-c2nc3ccccc3s2)cc1 (stereo unspecified) | 29.7* | 5.5 | -9.4 | 4.0 | 0.3 | -7.9
Cc1ccc(S(=O)(=O)/N=C(\N)c2ccc(Cl)cc2)cc1 | -0.4 | / | -5.1 | 0.7 | 0.3 | 5.5
CCN(CC)c1ccc(/C=N/NC(=O)c2nnn(-c3nonc3N)c2C(C)C)c(O)c1 | 19.3* | -52.7 | 30.6 | 3.4 | 0.9 | 7.8
Cc1ccc(Nc2c(-c3ccco3)nc3nc(C)cc(C)n23)cc1 | -2.5 | -10.4 | 7.3 | 67.8* | 0.3 | 12.7
COc1ccc(NC(=O)Nc2ccc3c(c2)N(C)C(=O)CS3)cc1Cl | 27.1* | / | 2.1 | 13.8 | 0.3 | -3.4
Cc1ccc(S(=O)(=O)Nc2nc(-c3ccccc3)cs2)cc1 | -3.6 | 2.2 | -16.3 | -1.3 | 0.0 | 2.5
Cc1cc(C)nc(SCC(=O)n2c3c(c4ccccc42)CCCC3)n1 | 12.8* | 23.3 | 0.1 | -6.3 | -0.2 | -4.5
Cc1ccc(NC(=O)c2sc3ncn(CC(=O)N4CCN(c5ccccn5)CC4)c(=O)c3c2C)cc1 | / | / | / | 2.8 | 0.0 | 2.8
CC(c1cc(F)ccc1O)c1c[nH]c2ccccc12 (stereo unspecified) | / | / | / | 4.7 | / | -14.8
CCN(CC)CCN(CC(=O)Nc1c(C)cc(C)cc1C)C(=O)c1ccccc1 | 0.3 | -8.7 | 5.6 | 0.5 | -0.1 | -0.8
COc1ccc(CCn2c(O)c(C3=c4ccccc4=NC3=O)sc2=S)cc1OC | 1.9 | 11.4 | -8.7 | 6.6 | 0.3 | -4.3
Cc1noc(C)c1C(=O)OCC(=O)NC1CC1 | 16.3* | -2.4 | 4.2 | 4.1 | -0.2 | -0.7
Cc1cc(Cl)ccc1Nc1ncccc1C(N)=O | 151.0* | -27.0 | 1.4 | -2.0 | 0.8 | -14.3
CC(C)n1cc(/C=N/Nc2ccc(Cl)c(C(=O)O)c2)c2ccccc21 | / | -0.5 | 10.6 | / | 0.0 | /
O=C(NC1CCCC1)c1ccc(COc2ccccc2)o1 | / | / | / | 2.1 | / | 5.8
Cc1cccc(NC(=O)c2sc3nc(C)nc(N4CCOCC4)c3c2C)c1 | / | / | / | -0.6 | 0.4 | -11.2
Fc1ccc2[nH]c3c(N4CCc5ccccc5C4)ncnc3c2c1 | 23.2* | -41.0 | 3.8 | 17.8 | 1.9 | 26.9
NS(=O)(=O)c1ccc(NC(=O)CSc2nc3ccccc3c(=O)n2-c2ccc(Br)cc2)cc1 | / | / | / | -0.8 | / | -0.1
O=C(Nc1ccc(OC(F)F)c(Cl)c1)c1cccc(OC(F)F)c1 | 34.4* | 9.3 | 69.9 | / | 1.1 | /
O=C(CSc1nc2ccc([N+](=O)[O-])cc2[nH]1)c1ccc2ccccc2c1 | 22.8* | / | -3.1 | 3.0 | 0.0 | 0.8
CC(C)C[C@H]1COc2cccc(F)c2S(=O)(=O)N1Cc1cn(Cc2ccc(F)cc2)nn1 | / | / | / | -1.4 | / | -0.3
SMILES | NR3A LBD binder | Hep lipid drop | GASC-1 inh | GC-A act | aDG glyco up | NPR2 activator
CCC1CCCCN1Cc1c(O)ccc2c(=O)c(-c3ccccc3)coc12 (stereo unspecified) | 1.9 | -1.5 | 5.5 | 5.4 | -0.2 | -1.4
Cc1ccc(S(=O)(=O)N(C)c2ccc(C(=O)N(CC(C)C)C3CCS(=O)(=O)C3)cc2)cc1 (stereo unspecified) | -1.9 | / | 0.4 | -3.1 | 1.5 | 1.8
CC(C)(C)OC(=O)N1CC=C2C(C#N)=C(N)C(C#N)(C#N)C(c3cccs3)C2C1 (stereo unspecified) | 0.3 | -1.1 | -2.0 | 25.0 | 0.1 | -0.4
O=C(CSc1nnc(-c2c[nH]c3ccccc23)o1)c1ccc(-c2ccccc2)cc1 | 24.2* | 0.0 | -7.3 | -1.9 | 0.2 | 6.4
Cc1ccc(NC(=O)COc2ccccc2C(=O)Nc2ccccc2)cc1Cl | -17.3 | -17.8 | 13.6 | 1.7 | 0.0 | 2.5
CCOc1cc(N2CCOCC2)c(OCC)cc1NS(=O)(=O)c1ccc2c(c1)CC(=O)N2 | / | / | / | 0.4 | -0.3 | -5.2
CCOC(=O)[C@]12CCCCC/C=C\1N(Cc1ccc(OC)cc1)C(=O)[C@H]2CC(=O)NCCCOC | / | / | / | -2.8 | / | -8.2

From PubChem
